# Source: ChEMBL document CHEMBL5674869, “The Histone Methyltransferase Inhibitor A-366 Uncovers a Role for G9a/GLP in the Epigenetics of Leukemia” (PLoS One, 2015)
# Active and inactive are the calls of the source. No cut-off for these calls is given here.
# Assays:
# [1] = target: T1, Histone-lysine N-methyltransferase EHMT2 (Homo sapiens) (UniProt Q96KQ7); assay: Inhibition of G9a in human HL-60 cells assessed as increase in cell differentiation marker CD11b for 14 days by flow cytometry; conditions: time 14.0 day
# T1 sequence (whole entry): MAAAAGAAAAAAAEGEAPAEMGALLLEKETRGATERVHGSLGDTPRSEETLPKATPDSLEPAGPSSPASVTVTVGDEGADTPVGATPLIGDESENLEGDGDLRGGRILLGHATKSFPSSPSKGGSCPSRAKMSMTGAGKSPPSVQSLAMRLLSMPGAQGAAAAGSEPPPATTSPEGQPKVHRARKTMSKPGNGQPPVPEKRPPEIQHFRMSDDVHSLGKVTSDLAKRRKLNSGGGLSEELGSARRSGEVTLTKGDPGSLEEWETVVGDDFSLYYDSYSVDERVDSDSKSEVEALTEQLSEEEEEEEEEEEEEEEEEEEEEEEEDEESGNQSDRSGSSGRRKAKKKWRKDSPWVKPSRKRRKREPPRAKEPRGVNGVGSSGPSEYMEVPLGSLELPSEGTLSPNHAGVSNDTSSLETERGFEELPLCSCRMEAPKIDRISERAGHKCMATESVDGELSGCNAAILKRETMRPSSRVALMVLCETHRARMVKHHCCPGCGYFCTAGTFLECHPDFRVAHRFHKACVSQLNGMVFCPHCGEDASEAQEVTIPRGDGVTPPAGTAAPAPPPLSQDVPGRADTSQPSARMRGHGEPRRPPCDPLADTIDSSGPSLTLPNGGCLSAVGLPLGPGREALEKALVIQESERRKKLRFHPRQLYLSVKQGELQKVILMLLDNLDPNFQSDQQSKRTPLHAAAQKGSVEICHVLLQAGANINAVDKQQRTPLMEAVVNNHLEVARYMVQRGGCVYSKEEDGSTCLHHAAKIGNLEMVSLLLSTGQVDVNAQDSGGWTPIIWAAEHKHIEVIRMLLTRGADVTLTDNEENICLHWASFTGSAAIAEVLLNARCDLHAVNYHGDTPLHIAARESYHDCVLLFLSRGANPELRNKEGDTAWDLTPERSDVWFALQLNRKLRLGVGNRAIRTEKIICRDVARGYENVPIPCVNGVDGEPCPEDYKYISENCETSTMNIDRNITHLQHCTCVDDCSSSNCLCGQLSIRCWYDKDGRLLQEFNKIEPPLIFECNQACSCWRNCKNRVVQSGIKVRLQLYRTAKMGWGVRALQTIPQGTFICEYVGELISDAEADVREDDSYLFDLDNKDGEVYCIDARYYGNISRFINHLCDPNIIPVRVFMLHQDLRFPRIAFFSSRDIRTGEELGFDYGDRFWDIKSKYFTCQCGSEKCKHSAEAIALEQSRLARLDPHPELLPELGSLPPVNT
# HL-60 = assay: Antiproliferative activity against human HL-60 cells after 14 days by Cell-titer Glo assay; type: functional, cell-based; conditions: time 14.0 day
# How it was run: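 Leukemia cells (MV4;11 or HL-60) in medium with 10% FBS were treated with a dose range of compound for 14 days. Proliferation was read by CellTiter-Glo endpoint, with inhibition set against untreated controls and cell-free wells as 100% inhibition. Viability was also measured in parallel by trypan blue exclusion.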
# [2] = target: T1, Histone-lysine N-methyltransferase EHMT2 (Homo sapiens); assay: Inhibition of G9a in human PC-3 cells assessed as effect on H4k20me3 levels at 0.3 to 3 uM after 72 hrs by Western blot analysis; type: cell-based; conditions: dose 0.3-3 µM
# How it was run: (§1)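 PC-3 prostate cells incubated with DMSO, 0.3 or 3 μM compound for 72 h. Lysates probed by western blot with antibodies to H3K9me2, H3K4me2, H3K4me3, H3K9me3, H4K20me1, H4K20me3, H3K36me2 and H3K27me3.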
# [3] = Drug level in SCID/beige mouse plasma xenografted with human MV4-11 cells at 30 mg/kg/day via osmotic-mini pump; type: ADME, organism-based; conditions: in vivo
# How it was run: (§2)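 Tumor-bearing SCID-beige female mice (6–8 wk) with subcutaneous flank MV4;11 xenografts (5 x 10^6 cells in 50% Matrigel, grown to ~200 mm3). Compound given by osmotic mini-pump at 30 mg/kg/day in 98% PEG-400/2% Tween-80. Separate PK/PD arm sacrificed after 2, 7 and 14 days of treatment; plasma and tissues collected and analyzed for drug levels.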
# HT-1080 = assay: Antiproliferative activity against human HT-1080 cells upto 10 uM after 5 days by Cell-Titer-Glo assay; type: functional, cell-based; conditions: time 5.0 day
# How it was run: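 ATCC tumor lines were grown in their recommended media with 10% FBS and STR-authenticated. Cells were exposed to compound for the stated number of days. Viable cells were read by CellTiter-Glo endpoint. Inhibition was the ratio of treated to untreated wells, with cell-free wells set as 100% inhibition. The EC50 was taken from the dose response.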
# MV4-11 [4] = assay: Inhibition of cell viability in human MV4-11 cells after 14 days by trypan blue exclusion assay; type: functional, cell-based; conditions: time 14.0 day
# How it was run: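 MV4;11 cells treated 14 days with compound over a concentration range. Viability scored by trypan blue exclusion; parallel proliferation read by CellTiter-Glo.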
# [5] = target: T1, Histone-lysine N-methyltransferase EHMT2 (Homo sapiens); assay: Inhibition of G9a in human PC-3 cells assessed as effect on H3k4me2 levels at 0.3 to 3 uM after 72 hrs by Western blot analysis; type: cell-based; conditions: dose 0.3-3 µM
# How it was run: as §1
# MV4-11 [6] = assay: Induction of cell morphology change in human MV4-11 cells assessed as increase in cytoplasm-nucleus ratio and nuclear lobulation at 5 uM after 10 days by Wright- Geimsa staining analysis; type: functional, cell-based; conditions: time 10.0 day
# How it was run: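 MV4;11 cells exposed to DMSO or 5 μM compound for 10 days, then stained with a Wright-Giemsa kit. Morphology was examined for cytoplasm:nucleus ratio and nuclear lobulation.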
# [7] = target: T1, Histone-lysine N-methyltransferase EHMT2 (Homo sapiens); assay: Inhibition of G9a in human PC-3 cells assessed as effect on H3k27me3 levels at 0.3 to 3 uM after 72 hrs by Western blot analysis; type: cell-based; conditions: dose 0.3-3 µM
# How it was run: as §1
# [8] = Cytotoxicity against human PBMC cells assessed as effect on cell viability after 48 hrs by Cell-titerGlo assay; type: toxicity, cell-based
# How it was run: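 PBMCs from two human donors were pooled and grown in AIM-V medium. Cells were treated with compound for 48 h. Viability was read by CellTiter-Glo endpoint.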
# [9] = Drug level in SCID/beige mouse tumor xenografted with human MV4-11 cells at 30 mg/kg/day via osmotic-mini pump; type: ADME, organism-based, Neoplasm; conditions: in vivo
# How it was run: as §2
# MV4-11 [10] = assay: Antitumor activity against human MV4-11 cells xenografted in SCID/beige mouse assessed as tumor growth inhibition at 30 mg/kg/day via osmotic-mini pump for 14 days; type: functional; conditions: MV4-11, 336 h, time 14 day
# How it was run: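 MV4;11 cells mixed with 50% Matrigel, 5 x 10^6 cells injected subcutaneously in flank of 6–8 week old female SCID-beige mice. At ~200 mm3, mice allocated by tumor volume (n = 10/group). Dosed by osmotic mini-pump in 98% PEG-400/2% Tween-80 for 14 days. Calipers read 2 times weekly, V = (L x W2)/2. %TGI computed from control versus treated mean tumor volumes.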
# HL-60 (human) = assay: Induction of cell cycle arrest in human HL-60 cells assessed as increase in G1 phase cells after 4 days by propidium iodide staining based flow cytometry; conditions: time 4.0 day
structure (smiles),measurement,setting,value
COc1cc2c(cc1OCCCN1CCCC1)N=C(N)C21CCC1,inhibition,[1],Active
same,Activity,HL-60,Active
same,inhibition,[2],inactive
same,Drug uptake,[3],Active
same,Activity,HT-1080,inactive
same,inhibition,MV4-11 [4],Active
same,inhibition,[5],inactive
same,Activity,MV4-11 [6],Active
same,inhibition,[7],inactive
same,Activity,[8],Non-Toxic
same,Drug uptake,[9],Active
same,inhibition in vivo at 30 mg/kg/day,MV4-11 [10],45%
same,Activity,HL-60 (human),Active
